Measurements from ChEMBL document CHEMBL1821687, “Discovery, synthesis, and biological evaluation of novel SMN protein modulators” (J Med Chem, 2011).
Activity calls are given as the source filed them. No cut-off for these calls is given here.

Experiments:
[1] = target: Survival motor neuron protein (Homo sapiens) (UniProt Q16637); experiment: Activation of SMN expressed in HEK293 cells assessed as rate of induction by SMN2-promotor driven luciferase reporter gene assay relative to basal level; type: cell-based; parameters: concentration or dose not given beside the values
Procedure, shortened: (§1)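 HEK-293 cells stably carrying the SMN2 reporter construct, kept in DMEM with 10% FCS, glutamax, pyruvate, pen/strep and 200 µg/mL hygromycin, and assayed without hygromycin. 2,000 cells/well were plated and adhered overnight at 37 °C, 5% CO2. Compounds were added as a 7-point titration, 50 µM to 25 nM final, in 0.46% DMSO, for 30–36 h. OneGlo luminescence was normalized to 4.5 mM sodium butyrate (100%) and DMSO (0%).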

Caco-2 [2] = experiment: Apparent permeability from apical side to basolateral side of human Caco2 cells at 10 uM; type: ADME, cell-based; conditions: caco-2, 10 µM
[3] = target: T1, Luciferin 4-monooxygenase (Luciola lateralis, UniProt Q01158); experiment: Inhibition of fire fly luciferase; parameters: species or system Aquatica lateralis; conditions: read-out: IC50
T1 sequence (Q01158 whole entry): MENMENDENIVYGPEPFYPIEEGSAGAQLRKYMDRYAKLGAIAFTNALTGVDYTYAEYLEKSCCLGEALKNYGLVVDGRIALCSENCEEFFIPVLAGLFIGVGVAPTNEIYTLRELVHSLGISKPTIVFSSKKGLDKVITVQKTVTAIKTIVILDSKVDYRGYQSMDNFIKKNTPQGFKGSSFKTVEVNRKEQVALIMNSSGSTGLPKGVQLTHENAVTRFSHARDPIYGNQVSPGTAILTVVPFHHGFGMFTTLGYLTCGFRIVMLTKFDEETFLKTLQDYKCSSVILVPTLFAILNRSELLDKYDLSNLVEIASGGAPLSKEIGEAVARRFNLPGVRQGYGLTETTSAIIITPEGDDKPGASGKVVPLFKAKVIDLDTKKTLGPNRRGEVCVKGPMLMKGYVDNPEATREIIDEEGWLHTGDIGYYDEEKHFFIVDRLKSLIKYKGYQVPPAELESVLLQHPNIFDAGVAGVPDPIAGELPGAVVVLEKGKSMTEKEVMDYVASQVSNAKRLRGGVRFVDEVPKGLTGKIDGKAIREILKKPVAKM

[4] = target: Survival motor neuron protein (Homo sapiens) (UniProt Q16637); experiment: Activation of SMN expressed in HEK293 cells assessed as concentration required to reach 50% of maximum luciferase signal by SMN2-promotor driven luciferase reporter gene assay; type: cell-based; procedure, shortened: as §1
Liver = experiment: Half-life in mouse liver microsome at 1 uM; type: ADME; conditions: microsomes
Caco-2 [5] = experiment: Apparent permeability from basolateral side to apical side of human Caco2 cells at 10 uM; type: ADME, cell-based; conditions: caco-2, 10 µM
[6] = target: Survival motor neuron protein (Homo sapiens) (UniProt Q16637); experiment: Activation of SMN in human fibroblast cells obtained from type 1 SMA patients assessed as protein punctuate bodies per 100 nuclei at 37 to 3000 nM; type: cell-based
Procedure, shortened: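 Type I SMA patient fibroblasts (3813 line) were treated with 37–3000 nM compound for 3 days. Gems were then counted per 100 nuclei.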

Survival motor neuron protein (Homo sapiens), sequence (Q16637 whole entry): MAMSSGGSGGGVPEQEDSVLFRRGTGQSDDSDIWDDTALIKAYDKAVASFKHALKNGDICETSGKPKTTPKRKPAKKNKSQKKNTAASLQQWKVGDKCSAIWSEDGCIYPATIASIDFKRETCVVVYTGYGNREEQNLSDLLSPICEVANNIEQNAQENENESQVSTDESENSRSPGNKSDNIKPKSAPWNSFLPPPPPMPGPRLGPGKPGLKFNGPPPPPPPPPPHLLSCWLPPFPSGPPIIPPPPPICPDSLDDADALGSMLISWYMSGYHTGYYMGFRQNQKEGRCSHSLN

## NC(=O)C1CCN(c2ncc(-c3ccc4c(c3)OCCCO4)s2)CC1
[1]
  Activity: 370%
Caco-2 [2]
  Papp: 13.1 ×10⁻⁶ cm/s
[3]
  IC50: 3.2 µM
[4]
  Activity: 0.038 µM
Liver
  t1/2: 30 min
Caco-2 [5]
  Papp: 9.9 ×10⁻⁶ cm/s
[6]
  Activity: inactive
